The values below come from ChEMBL document CHEMBL1141843, “Sesquiterpene esters from Celastrus orbiculatus and their structure-activity relationship on the modulation of multidrug resistance” (J Nat Prod, 1999).

The IC50 is the concentration at which inhibition is half-maximal.

A short description of assay [1]: Cytotoxicity against human KB31 cells after 48 hrs by SRB method. The note with it: KB 3-1, 48 h. It counts as functional, cell-based. The method, boiled down:
(§1)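 KB-3-1 and KB-V1 cells grown in DMEM with 2 mM L-glutamine and 10% heat-inactivated FCS at 37 °C, 5% CO2. KB-V1 kept under VLB. 2.5-5.0×10^3 cells/well seeded in 5% FCS medium, attached overnight, then exposed to compound for 48 h. Vehicle was DMSO or MeOH, final <0.5%. Read by SRB: TCA fixation, 0.4% SRB stain, Tris solubilization, absorbance at 570 nm. Mean ± S.D. of two experiments.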

Assay [2] is described as follows: Cytotoxicity against vinblastine resistant human KBV1 cells after 48 hrs by SRB method. It counts as functional, cell-based. As to conditions: KB-V1, 48 h. In short, it runs like this: as §1
(Sulforhodamine B stains cellular protein and so reports cell mass.)

A short description of assay [3]: Cytotoxicity against vinblastine resistant human KBV1 cells after 48 hrs in presence of 100 nM vinblastine by SRB method. It counts as functional, cell-based. As to conditions: KB-V1, 48 h. In short, it runs like this:
as §1

The test system of assay [4] is KB-V1. Kind of assay: Reversal of P-glycoprotein-mediated multidrug resistance assessed as ratio of IC50 for human KB-V1 cells to IC50 for human KB-V1 cells in presence of 100 nM vinblastine. It counts as cell-based. The method, boiled down: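 KB-V1 cells given compound alone or with 100 nM vinblastine for 48 h. Growth read by SRB at 570 nm and IC50 taken against vehicle controls. Enhancement factor = IC50 in KB-V1 without VLB / IC50 with VLB. Mean ± S.D. of two experiments.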

In assay [5] the test system is KB-V1. Kind of assay: Reversal of P-glycoprotein-mediated multidrug resistance assessed as ratio of vinblastine IC50 for drug-resistant human KB-V1 cells to vinblastine IC50 for human drug-sensitive KB-3-1 cells at 10 uM after 48 hrs by SRB method. In kind it is cell-based. In short, it runs like this: (§2)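 KB-3-1 and resistant KB-V1 cells seeded overnight, then treated for 48 h with a concentration range of adriamycin, vinblastine or taxol plus 10 μM modulator. Growth read by SRB at 570 nm and IC50 taken against vehicle controls. Relative resistance = IC50 in KB-V1 / IC50 in KB-3-1.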

Assay [6] relates to KB-V1. Nature of the assay: Reversal of P-glycoprotein-mediated multidrug resistance assessed as ratio of taxol IC50 for drug-resistant human KB-V1 cells to taxol IC50 for human drug-sensitive KB-3-1 cells at 10 uM after 48 hrs by SRB method. It counts as cell-based. In short, it runs like this:
as §2

The test system of assay [7] is KB-V1. Kind of assay: Reversal of P-glycoprotein-mediated multidrug resistance assessed as ratio of adriamycin IC50 for drug-resistant human KB-V1 cells to adriamycin IC50 for human drug-sensitive KB-3-1 cells at 10 uM after 48 hrs by SRB method. It counts as cell-based. The method, boiled down: as §2

Turning to `CC(=O)O[C@H]1CC[C@@H](C)[C@]23OC(C)(C)[C@H](C[C@H](OC(=O)c4ccco4)[C@]12C)[C@H]3OC(=O)c1ccccc1` [ORBICULIN C], the IC50 is 8.6 µM in assay [1], 9.6 µM in assay [2] and 1 µM in assay [3]. Besides, the Ratio IC50 in the assay on KB-V1 [4] was determined as 9.6.
For `CC(=O)O[C@H]1C[C@@H](C)[C@]23OC(C)(C)[C@H](C[C@H](OC(=O)c4ccccc4)[C@]2(C)[C@H]1OC(C)=O)[C@H]3OC(=O)c1ccccc1` [ORBICULIN A], the IC50 in assay [1] stood at 31.6 µM; in assay [2], 32 µM; in assay [3] it was 0.4 µM. In addition, the Ratio IC50 with KB-V1 [4] was 80; in the assay on KB-V1 [5], 0.9; in the assay with KB-V1 [6], 1.2; with KB-V1 [7], 3.
For the compound `CC(=O)OC[C@@]12[C@@H](OC(C)=O)CC[C@@H](C)[C@]13OC(C)(C)[C@H](C[C@@H]2OC(=O)c1ccccc1)[C@H]3OC(C)=O`, the IC50 in assay [1] worked out at 85.3 µM; in assay [2], 79.4 µM; in assay [3], 1 µM. Besides, the Ratio IC50 with KB-V1 [4] was determined as 79.4; in the assay with KB-V1 [5] it was 12.9; with KB-V1 [6], 10; in the assay on KB-V1 [7] it was 5.5.
Take `CC(=O)O[C@H]1[C@@H](OC(=O)c2ccco2)C[C@@H](C)[C@]23OC(C)(C)[C@H](C[C@H](OC(=O)c4ccccc4)[C@]12C)[C@H]3OC(=O)c1ccco1` [ORBICULIN F]: the figures for the IC50 in assay [1], in assay [2] and in assay [3] were 32.4 µM, 39.3 µM and 1.1 µM, respectively. The Ratio IC50 with KB-V1 [4] was 35.7; in the assay on KB-V1 [5], 8.9; in the assay with KB-V1 [6], 11; in the assay on KB-V1 [7] it was 4.4.
Regarding `CC(=O)O[C@H]1[C@@H](OC(=O)c2ccccc2)C[C@@H](C)[C@]23OC(C)(C)[C@H](C[C@H](OC(=O)c4ccccc4)[C@]12C)[C@H]3OC(=O)c1ccccc1` [ORBICULIN G], the IC50 in assay [1] worked out at 26.4 µM; in assay [2], 28.6 µM; in assay [3] it was 4.8 µM. For the same compound, the Ratio IC50 with KB-V1 [4] came out at 5.9; with KB-V1 [5], 168; in the assay on KB-V1 [6], 143; in the assay on KB-V1 [7], 153.
`CC(=O)O[C@H]1CC[C@@H](C)[C@]23OC(C)(C)[C@H](C[C@H](OC(=O)c4ccco4)[C@]12C)[C@H]3OC(=O)c1ccco1` [ORBICULIN D]: the IC50 in assay [1] was found to be 16.8 µM; in assay [2], 17.8 µM; in assay [3] it was 1.2 µM. In addition, the Ratio IC50 with KB-V1 [4] turned out to be 14.8.
`CC(=O)O[C@H]1C[C@@H](C)[C@]23OC(C)(C)[C@H](C[C@H](OC(=O)c4ccccc4)[C@]2(C)[C@H]1OC(C)=O)[C@H]3OC(C)=O`: the IC50 in assay [1] turned out to be 41.3 µM; in assay [2], 34.8 µM; in assay [3], 0.4 µM. Besides, the Ratio IC50 came to 87 with KB-V1 [4], 2.3 in the assay on KB-V1 [5], 3.7 with KB-V1 [6] and 8.3 with KB-V1 [7].
As for `CC(=O)OC[C@]12[C@@H](OC(=O)c3ccccc3)C[C@@H]3[C@@H](OC(C)=O)[C@]1(OC3(C)C)[C@H](C)C[C@H](OC(=O)c1ccccc1)[C@@H]2OC(C)=O`, the IC50 in assay [1] worked out at 27.3 µM; in assay [2] it was 28.6 µM; in assay [3] it was 0.5 µM. The Ratio IC50 in the assay on KB-V1 [4] was determined as 57.2; in the assay with KB-V1 [5], 2.7; in the assay on KB-V1 [6] it was 3.9; in the assay on KB-V1 [7], 1.4.
On to `CC(=O)O[C@H]1CC[C@@H](C)[C@]23OC(C)(C)[C@H](C[C@H](OC(=O)c4ccccc4)[C@]12C)[C@H]3OC(=O)c1ccccc1`, for which the IC50 was 10.5 µM in assay [1], 12.3 µM in assay [2] and 1.9 µM in assay [3]. The Ratio IC50 in the assay on KB-V1 [4] was 6.4.
For the compound `CC(=O)O[C@H]1C[C@@H](C)[C@]23OC(C)(C)[C@H](C[C@H](OC(=O)c4ccccc4)[C@]2(C)[C@H]1OC(C)=O)[C@H]3OC(=O)c1ccco1` [ORBICULIN E], the values for the IC50 in assay [1], in assay [2] and in assay [3] were 28.3 µM, 33.1 µM and 0.5 µM, respectively. Further, the Ratio IC50 with KB-V1 [4] turned out to be 66.2; with KB-V1 [5], 1.6; in the assay with KB-V1 [6] it was 2.6; in the assay with KB-V1 [7] it was 1.8.
For `CC(=O)O[C@H]1CC[C@@H](C)[C@]23OC(C)(C)[C@H](C[C@H](OC(=O)c4ccccc4)[C@]12C)[C@H]3OC(=O)c1ccco1` [ORBICULIN B], the IC50 in assay [1] is 268 µM; in assay [2], 246 µM; in assay [3], 19.6 µM. In addition, in the assay on KB-V1 [4], the Ratio IC50 was 12.5.
